Laboratory results published in ChEMBL document CHEMBL1795234, “Practical synthesis, anticonvulsant, and antimicrobial activity of N-allyl and N-propargyl di(indolyl)indolin-2-ones” (2011).

Legend:
Assay type in all cases: functional
[1] = system: Escherichia coli; assay: Antibacterial activity against Escherichia coli K12 at 20 ug/ml after 24 hrs by cup plate method; details: K-12, 24 h, read-out: IZ
Summary of the method: (§1)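 Cup-plate (well diffusion) on Mueller-Hinton agar; compounds at 20 µg/mL in methanol, 20 µL per well; one well with 20 µL methanol as solvent control; Amikacin standard run alike. Held in refrigerator 1 h for diffusion, then incubated 24 h at 37 °C; zone of inhibition around cup measured.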

[2] = system: Mus musculus; assay: Anticonvulsant activity against maximum electric shock-induced seizure in Swiss albino mouse assessed as time spent in tonic clonus phase at 20 mg/kg, ip administered 30 mins before seizure induction by electroconvulsiometer analysis; details: route intraperitoneal
Summary of the method: (§2)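 Inbred Swiss albino mice, both sexes, 25–30 g, 7-day adaptation, groups of 5, each used once, tested 10:00–16:00. Compound suspended in 0.5% Tween 80, 20 mg/kg ip 30 min before maximal electroshock; vehicle control group and ip phenytoin 20 mg/kg standard. Seconds spent in flexion, extensor and clonus phases recorded, mean ± SEM.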

[3] = system: Candida albicans; assay: Antifungal activity against Candida albicans ATCC 10231 at 20 ug/ml after 24 hrs by cup plate method; details: ATCC 10231, 24 h, read-out: IZ
Summary of the method: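 C. albicans spores inoculated into lukewarm Sabouraud dextrose agar (pH 5.4, autoclaved 121 °C 15 min) and poured; cups filled with compound at 20 µg/mL, methanol solvent control, Ketoconazole standard. Kept refrigerated 1 h for diffusion, then incubated 24 h at 28 °C; zone of inhibition read.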

[4] = system: Mus musculus; assay: Anticonvulsant activity against maximum electric shock-induced seizure in Swiss albino mouse assessed as time spent in tonic flexion phase at 20 mg/kg, ip administered 30 mins before seizure induction by electroconvulsiometer analysis; details: route intraperitoneal; summary of the method: as §2
[5] = system: Mus musculus; assay: Anticonvulsant activity against maximum electric shock-induced seizure in Swiss albino mouse assessed as time spent in tonic extensor phase at 20 mg/kg, ip administered 30 mins before seizure induction by electroconvulsiometer analysis; details: route intraperitoneal; summary of the method: as §2
[6] = system: Staphylococcus aureus; assay: Antibacterial activity against methicillin-sensitive Staphylococcus aureus 22 at 20 ug/ml after 24 hrs by cup plate method; details: Staphylococcus aureus, 22, 24 h; read-out: IZ; summary of the method: as §1

Compound | zone of inhibition at 20 µg/mL [1] [mm] | Time [2] [s] | zone of inhibition at 20 µg/mL [3] [mm] | Time [4] [s] | Time [5] [s] | zone of inhibition at 20 µg/mL [6] [mm]
C=CCn1cc(C2(c3cn(CC=C)c4ccccc34)C(=O)Nc3ccccc32)c2ccccc21 | 12 | 3.6 | 11 | 5.8 | 48 | 12
C=CCn1cc(C2(c3cn(CC=C)c4ccccc34)C(=O)Nc3ccc([N+](=O)[O-])cc32)c2ccccc21 | 10 | 3.4 | 15 | 4.8 | 39.2 | 10
C=CCn1cc(C2(c3cn(CC=C)c4ccc(OC)cc34)C(=O)Nc3ccccc32)c2cc(OC)ccc21 | 10 | 3.2 | 14 | 4.8 | 31.8 | 12
C=CCn1cc(C2(c3cn(CC=C)c4ccc(OC)cc34)C(=O)Nc3ccc(Cl)cc32)c2cc(OC)ccc21 | 11 | 3.4 | 10 | 5.8 | 31.6 | 10
C=CCn1cc(C2(c3cn(CC=C)c4ccc(OC)cc34)C(=O)Nc3ccc(Br)cc32)c2cc(OC)ccc21 | 14 | 3.4 | 14 | 4.8 | 39.2 | 15
C=CCn1cc(C2(c3cn(CC=C)c4ccc(OC)cc34)C(=O)N(CC(=O)OCC)c3ccccc32)c2cc(OC)ccc21 | 14 | 3.4 | 10 | 4.8 | 31.6 | 12
O=C1Nc2ccccc2C1(c1cn(C/C=C/c2ccccc2)c2ccccc12)c1cn(C/C=C/c2ccccc2)c2ccccc12 | 14 | 3.6 | 13 | 4.8 | 39.6 | 10
CC(C)=CCn1cc(C2(c3cn(CC=C(C)C)c4ccc(Br)cc34)C(=O)Nc3ccccc32)c2cc(Br)ccc21 | 12 | 3.4 | 12 | 4.8 | 39.6 | 14
C#CCN1C(=O)C(c2cn(CC=C(C)C)c3ccc(Br)cc23)(c2cn(CC=C(C)C)c3ccc(Br)cc23)c2ccccc21 | 15 | 2.8 | 10 | 5.4 | 31.6 | 15
C#CCn1cc(C2(c3cn(CC#C)c4ccccc34)C(=O)Nc3ccccc32)c2ccccc21 | 10 | 3.2 | 12 | 4.8 | 39.2 | 11
C#CCn1cc(C2(c3cn(CC#C)c4ccccc34)C(=O)N(Cc3ccccc3)c3ccccc32)c2ccccc21 | 17 | 3.2 | 13 | 4.8 | 39.2 | 15
C#CCN1C(=O)C(c2cn(CC#C)c3ccccc23)(c2cn(CC#C)c3ccccc23)c2ccccc21 | 10 | 3.6 | 12 | 5.4 | 31.8 | 10
C#CCn1c(C)c(C2(c3c(C)n(CC#C)c4ccccc34)C(=O)Nc3ccccc32)c2ccccc21 | 15 | 2.8 | 15 | 5.4 | 31.6 | 15
NCC[C@H](O)C(=O)N[C@@H]1C[C@H](N)[C@@H](O[C@H]2O[C@H](CN)[C@@H](O)[C@H](O)[C@H]2O)[C@H](O)[C@H]1O[C@H]1O[C@H](CO)[C@@H](O)[C@H](N)[C@H]1O [AMIKACIN] | 18 | – | – | – | – | 17
CC(=O)N1CCN(c2ccc(OCC3COC(Cn4ccnc4)(c4ccc(Cl)cc4Cl)O3)cc2)CC1 (centres undefined) [KETOCONAZOLE] | – | – | 16 | – | – | –
O=C1NC(=O)C(c2ccccc2)(c2ccccc2)N1 [PHENYTOIN] | – | 3.4 | – | 5.6 | 43 | –
